Experimental data taken from ChEMBL document CHEMBL3745642, “Structure-Activity Relationships of Novel Tryptamine-Based Inhibitors of Bacterial Transglycosylase” (J Med Chem, 2015).
The source made the active and inactive calls. No cut-off for these calls is given here.

Tests used:
Escherichia coli [1] = experiment: Inhibition of transglycosylase activity of Escherichia coli PBP1b assessed as remaining activity at 500 uM incubated for 30 mins by continous fluorescence assay
Outline: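 Continuous fluorescence TG assay at 30 °C with purified E. coli PBP1b (100 nM) and dansyl-lipid II (10 µM) plus 1 U muramidase (Cellosyl). Fluorescence (ex 355/em 536 nm) read for 30 min. Relative activity measured with compound at 500 µM.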

[2] = Inhibition of transglycosylase activity of Escherichia coli PBP1b incubated for 30 mins by continous fluorescence assay
Staphylococcus aureus [3] = experiment: Antibacterial activity against Staphylococcus aureus ATCC 25923 assessed as no visual turbidity by broth microdilution method; type: functional
Outline: (§1)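 Mueller-Hinton broth microdilution per EUCAST/CLSI, 200 µL final volume. Compounds taken from 10 mg/mL DMSO stocks and diluted 20-fold in broth just before use. Inoculum was colonies from overnight plates, adjusted to 0.5 McFarland (about 1.10^8 CFU/mL) in 0.085% NaCl, then diluted 100-fold in broth. MIC was the lowest dilution with no visible turbidity.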

Escherichia coli [4] = experiment: Antibacterial activity against Escherichia coli ATCC 8739 assessed as no visual turbidity by broth microdilution method; type: functional
Outline: (§2)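 Broth microdilution in Mueller-Hinton broth following the EUCAST/CLSI procedure. Compounds were made as 10 mg/mL DMSO stocks, diluted 20-fold in broth just before use. Inoculum: colonies suspended to 0.5 McFarland (~1×10^8 CFU/mL) in 0.085% NaCl, then diluted 100-fold in broth. MIC is the lowest dilution with no visible turbidity.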

Staphylococcus aureus [5] = experiment: Antibacterial activity against methicillin-resistant Staphylococcus aureus ATCC 43300 assessed as no visual turbidity by broth microdilution method; type: functional; outline: as §1
Enterococcus faecium = experiment: Antibacterial activity against Enterococcus faecium ATCC 19434 assessed as no visual turbidity by broth microdilution method; type: functional; outline: as §2
HEK293 = experiment: Cytotoxicity against HEK293 cells assessed as reduction in cell viability at 8 ug/ml after 24 hrs by MTS assay; type: cell-based; conditions: human, hek293, 24 h
Outline: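 HEK293 cells grown in DMEM with 10% FBS, 2 mM glutamine and penicillin/streptomycin at 37 °C, 5% CO2. Cells seeded at 2×10^4 per well and allowed to adhere 24 h. Compound added at 8 µg/mL final from an 8 mg/mL DMSO stock, with vehicle controls, in triplicate for 24 h. Metabolic activity read by MTS (CellTiter 96 AQueous One).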

[6] = Binding affinity to lipid2 in carboxyfluorescein loaded DOPC large unilamellar vesicle assessed as inhibition of nisin-induced carboxyfluorescein leakage at 1.5 uM preincubated for 2 mins followed by nisin addition measured after 50 secs
Outline: (§3)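 DOPC LUVs (200-nm extrusion) containing 0.1 mol% lipid II and loaded with 50 mM CF, used at 20 µM lipid in 10 mM Tris, 150 mM NaCl, pH 7.5. Compound (from 1 mM DMSO stock) preincubated 2 min, then 20 nM nisin added. Leakage read at ex 492/em 516 nm and normalized to Triton X-100 total release. Residual nisin activity at 50 s is expressed relative to a no-compound control; run in triplicate.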

[7] = molecular target: T1, Penicillin-binding protein 2 (Staphylococcus aureus, UniProt Q53729); experiment: Inhibition of Staphylococcus aureus PBP2 transglycosylase activity after 30 mins by continous fluorescence assay
T1 sequence (Q53729 whole entry): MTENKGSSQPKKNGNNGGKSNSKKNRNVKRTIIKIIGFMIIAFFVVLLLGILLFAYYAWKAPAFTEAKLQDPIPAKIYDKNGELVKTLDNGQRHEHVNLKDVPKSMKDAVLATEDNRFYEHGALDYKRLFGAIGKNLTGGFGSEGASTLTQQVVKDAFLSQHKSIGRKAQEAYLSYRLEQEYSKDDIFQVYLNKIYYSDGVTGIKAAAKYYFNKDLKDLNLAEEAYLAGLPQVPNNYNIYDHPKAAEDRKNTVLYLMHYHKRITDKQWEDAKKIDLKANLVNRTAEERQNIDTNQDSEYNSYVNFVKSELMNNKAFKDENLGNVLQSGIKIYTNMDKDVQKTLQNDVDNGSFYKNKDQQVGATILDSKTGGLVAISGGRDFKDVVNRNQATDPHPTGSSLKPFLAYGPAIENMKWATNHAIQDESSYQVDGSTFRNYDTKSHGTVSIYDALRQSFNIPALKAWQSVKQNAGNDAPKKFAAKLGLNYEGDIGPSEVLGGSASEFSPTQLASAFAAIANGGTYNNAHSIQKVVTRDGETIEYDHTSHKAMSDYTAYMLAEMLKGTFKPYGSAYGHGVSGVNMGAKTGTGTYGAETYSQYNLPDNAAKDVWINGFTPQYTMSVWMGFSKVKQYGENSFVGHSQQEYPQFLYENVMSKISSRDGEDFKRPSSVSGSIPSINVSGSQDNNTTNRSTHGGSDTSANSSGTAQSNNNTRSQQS

[8] = Inhibition of Thermotoga maritima PBP1A transglycosylase activity after 30 mins by continous fluorescence assay
[9] = Inhibition of Enterococcus hirae PBP2 transglycosylase activity after 30 mins by continous fluorescence assay
[10] = Inhibition of Staphylococcus aureus mtgA after 30 mins by continous fluorescence assay
[11] = Binding affinity to lipid2 in carboxyfluorescein loaded DOPC large unilamellar vesicle assessed as inhibition of nisin-induced carboxyfluorescein leakage at 3 uM preincubated for 2 mins followed by nisin addition measured after 50 secs; outline: as §3

## CSc1ccc2c(c1)c(CCN)c(C)n2Cc1ccccc1
Escherichia coli [1]
  Activity: 31%
[2]
  IC50: > 250 µM
Staphylococcus aureus [3]; read-out: MIC
  MIC: 92 µM
Escherichia coli [4]
  MIC: 369 µM
Staphylococcus aureus [5]
  MIC: 184 µM
Enterococcus faecium
  MIC: 92 µM

## COc1ccc2c(c1)c(CCNC(=N)N)cn2Cc1ccc(F)c(F)c1
Escherichia coli [1]
  Activity: 28%
[2]
  IC50: > 250 µM
Staphylococcus aureus [3]; read-out: MIC
  MIC: 81 µM
Escherichia coli [4]
  MIC: 81 µM
Staphylococcus aureus [5]
  MIC: 162 µM
Enterococcus faecium
  MIC: 324 µM

## NCCc1cn(Cc2ccc(F)c(F)c2)c2ccccc12
Escherichia coli [1]
  Activity: 62%
[2]
  IC50: > 250 µM
Staphylococcus aureus [3]; read-out: MIC
  MIC: 198 µM
Escherichia coli [4]
  MIC: 198 µM
Staphylococcus aureus [5]
  MIC: 397 µM
Enterococcus faecium
  MIC: 198 µM

## COc1ccc2c(c1)c(CCN)c(C)n2Cc1ccc(Cl)c(Cl)c1.Cl
Escherichia coli [1]
  Activity: 5%
[2]
  IC50: 104 µM
Staphylococcus aureus [3]; read-out: MIC
  MIC: 20 µM
Escherichia coli [4]
  MIC: 20 µM
Staphylococcus aureus [5]
  MIC: 40 µM
Enterococcus faecium
  MIC: 20 µM
HEK293
  Activity: Toxic

## COc1ccccc1Cn1cc(CCNC(=N)N)c2ccccc21
Escherichia coli [1]
  Activity: 29%
[2]
  IC50: > 250 µM
Staphylococcus aureus [3]; read-out: MIC
  MIC: 89 µM
Escherichia coli [4]
  MIC: > 356 µM
Staphylococcus aureus [5]
  MIC: 89 µM
Enterococcus faecium
  MIC: 44 µM

## NCCc1cn(Cc2ccccc2)c2ccccc12
Escherichia coli [1]
  Activity: 93%

## N#Cc1cccc(Cn2cc(CCNC(=N)N)c3ccccc32)c1
Escherichia coli [1]
  Activity: 79%

## N#Cc1cccc(Cn2cc(CCN)c3ccccc32)c1
Escherichia coli [1]
  Activity: 94%

## COc1ccc2c(c1)c(CCN)cn2Cc1ccc(Cl)c(Cl)c1.Cl
Escherichia coli [1]
  Activity: 24%
[2]
  IC50: 193 µM
Staphylococcus aureus [3]; read-out: MIC
  MIC: 83 µM
Escherichia coli [4]
  MIC: 166 µM
Staphylococcus aureus [5]
  MIC: 83 µM
Enterococcus faecium
  MIC: 83 µM
HEK293
  Activity: Toxic

## N=C(N)NCCc1cn(Cc2ccc(F)cc2)c2ccccc12
Escherichia coli [1]
  Activity: 42%
[2]
  IC50: > 250 µM
Staphylococcus aureus [3]; read-out: MIC
  MIC: 92 µM
Escherichia coli [4]
  MIC: 184 µM
Staphylococcus aureus [5]
  MIC: 369 µM
Enterococcus faecium
  MIC: 184 µM

## COc1ccc2c(c1)c(CCNC(=N)N)cn2Cc1ccc(Cl)c(Cl)c1.Cl
Escherichia coli [1]
  Activity: 9%
[2]
  IC50: 50 µM
Staphylococcus aureus [3]; read-out: MIC
  MIC: 19 µM
Escherichia coli [4]
  MIC: 37 µM
Staphylococcus aureus [5]
  MIC: 19 µM
Enterococcus faecium
  MIC: 19 µM
HEK293
  Activity: Non-toxic
[6]
  Activity: Active

## COc1ccccc1Cn1cc(CCN)c2ccccc21
Escherichia coli [1]
  Activity: 96%

## COc1ccc(Cn2cc(CCNC(=N)N)c3ccccc32)cc1
Escherichia coli [1]
  Activity: 67%

## CSc1ccc2c(c1)c(CCN)c(C)n2Cc1ccc(Cl)c(Cl)c1 [listing 1 of 3 here]
[2]
  IC50: 29 µM
Staphylococcus aureus [3]
  MIC: 16 µg/mL
Escherichia coli [4]
  MIC: 616 µM
Staphylococcus aureus [5]
  MIC: 9.6 µM
Enterococcus faecium
  MIC: 76 µM
HEK293
  Activity: Toxic
[7]
  IC50: 20.7 µM
[8]
  IC50: 56 µM
[9]
  IC50: 33 µM
[10]
  IC50: 27 µM

## CSc1ccc2c(c1)c(CCN)c(C)n2Cc1ccc(Cl)c(Cl)c1 [listing 2 of 3 here]
Escherichia coli [1]
  Activity: 1%

## Cl.NCCc1cn(Cc2ccc(Cl)c(Cl)c2)c2ccccc12
Escherichia coli [1]
  Activity: 15%
[2]
  IC50: 103 µM
Staphylococcus aureus [3]; read-out: MIC
  MIC: 45 µM
Escherichia coli [4]
  MIC: 45 µM
Staphylococcus aureus [5]
  MIC: 45 µM
Enterococcus faecium
  MIC: 11 µM
HEK293
  Activity: Toxic

## Cl.N=C(N)NCCc1cn(Cc2ccc(F)c(F)c2)c2ccccc12
Escherichia coli [1]
  Activity: 10%
[2]
  IC50: 97 µM
Staphylococcus aureus [3]; read-out: MIC
  MIC: 44 µM
Escherichia coli [4]
  MIC: 44 µM
Staphylococcus aureus [5]
  MIC: 88 µM
Enterococcus faecium
  MIC: 88 µM
HEK293
  Activity: Non-toxic

## COc1ccc(Cn2cc(CCN)c3ccccc32)cc1
Escherichia coli [1]
  Activity: 80%

## Cl.N=C(N)NCCc1cn(Cc2ccc(Cl)c(Cl)c2)c2ccccc12
Escherichia coli [1]
  Activity: 1%
[2]
  IC50: 51 µM
Staphylococcus aureus [3]; read-out: MIC
  MIC: 20 µM
Escherichia coli [4]
  MIC: 40 µM
Staphylococcus aureus [5]
  MIC: 20 µM
Enterococcus faecium
  MIC: 10 µM
HEK293
  Activity: Non-toxic

## COc1ccc2c(c1)c(CCN)cn2Cc1ccc(C#N)cc1
Escherichia coli [1]
  Activity: 105%

## COc1cccc(Cn2cc(CCNC(=N)N)c3ccccc32)c1
Escherichia coli [1]
  Activity: 55%
[2]
  IC50: > 250 µM
Staphylococcus aureus [3]; read-out: MIC
  MIC: 73 µM
Escherichia coli [4]
  MIC: 73 µM
Staphylococcus aureus [5]
  MIC: 146 µM
Enterococcus faecium
  MIC: 293 µM

## NCCc1cn(Cc2ccc(F)cc2)c2ccccc12
Escherichia coli [1]
  Activity: 97%

## COc1cccc(Cn2cc(CCN)c3ccccc32)c1
Escherichia coli [1]
  Activity: 86%

## CSc1ccc2c(c1)c(CCN)c(C)n2Cc1ccc(Cl)c(Cl)c1 [listing 3 of 3 here]
[2]
  IC50: 21 µM

## N=C(N)NCCc1cn(Cc2ccccc2)c2ccccc12
Escherichia coli [1]
  Activity: 73%

## COc1ccc2c(c1)c(CCN)c(C)n2Cc1ccccc1
Escherichia coli [1]
  Activity: 75%

## COc1ccc2c(c1)c(CCN)c(C)n2Cc1ccc(F)c(F)c1
Escherichia coli [1]
  Activity: 28%
[2]
  IC50: > 250 µM
Staphylococcus aureus [3]; read-out: MIC
  MIC: 174 µM
Escherichia coli [4]
  MIC: 174 µM
Staphylococcus aureus [5]
  MIC: 174 µM
Enterococcus faecium
  MIC: 174 µM

## N=C(N)NCCc1cn(Cc2cccc(Cl)c2)c2ccccc12
Escherichia coli [1]
  Activity: 15%
[2]
  IC50: 166 µM
Staphylococcus aureus [3]; read-out: MIC
  MIC: 145 µM
Escherichia coli [4]
  MIC: 145 µM
Staphylococcus aureus [5]
  MIC: 145 µM
Enterococcus faecium
  MIC: 73 µM

## COc1ccc2c(c1)c(CCN)c(C)n2Cc1ccc(C#N)cc1
Escherichia coli [1]
  Activity: 118%

## COc1ccc2c(c1)c(CCNC(=N)N)c(C)n2Cc1ccc(Cl)c(Cl)c1.Cl
Escherichia coli [1]
  Activity: 4%
[2]
  IC50: 39 µM
[11]
  inhibition: > 90%
Staphylococcus aureus [3]; read-out: MIC
  MIC: 9.1 µM
Escherichia coli [4]
  MIC: 72 µM
Staphylococcus aureus [5]
  MIC: 9.1 µM
Enterococcus faecium
  MIC: 9.1 µM
HEK293
  Activity: Non-toxic
[6]
  Activity: Active

## NCCc1cn(Cc2cccc(Cl)c2)c2ccccc12
Escherichia coli [1]
  Activity: 54%
[2]
  IC50: > 250 µM
Staphylococcus aureus [3]; read-out: MIC
  MIC: 100 µM
Escherichia coli [4]
  MIC: 100 µM
Staphylococcus aureus [5]
  MIC: 100 µM
Enterococcus faecium
  MIC: 100 µM

## COc1ccc2c(c1)c(CCN)cn2Cc1ccc(F)c(F)c1
Escherichia coli [1]
  Activity: 88%
